Columns and labels:
[1] = biological target: T1, Thymidine kinase, cytosolic (Homo sapiens, UniProt P04183); experiment: Inhibition of recombinant cytosolic TK-1 assessed as [CH3-H3]dThd phosphorylation
T1 sequence (P04183 whole entry): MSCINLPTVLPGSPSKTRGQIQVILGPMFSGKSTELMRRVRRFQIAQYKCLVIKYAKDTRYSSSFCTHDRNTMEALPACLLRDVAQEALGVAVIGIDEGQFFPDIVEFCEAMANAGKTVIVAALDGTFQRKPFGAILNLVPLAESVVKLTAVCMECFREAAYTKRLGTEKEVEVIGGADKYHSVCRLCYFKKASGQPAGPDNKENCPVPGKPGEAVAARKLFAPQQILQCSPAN
Method in brief: (§1)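 Purified recombinant VZV TK (7.75 ng), HSV-1 TK (226 ng) or cytosolic TK-1 (455 ng). Buffer: 50 mM Tris-HCl pH 8.0, 2.5 mM MgCl2, 10 mM DTT, 2.5 mM ATP, 1.0 mg/mL BSA, 10 mM NaF, 1 µM [CH3-3H]dThd final. Incubated 30 min at 37 °C (linear range) with graded compound concentrations. Product caught on DE-81 disks, washed, scintillation-counted. IC50 is 50% inhibition of dThd phosphorylation.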

Thymidine kinase = biological target: T2, Thymidine kinase (Human alphaherpesvirus 1, UniProt Q9QNF7); experiment: Inhibition of recombinant HSV-1 TK assessed as [CH3-H3]dThd phosphorylation; method in brief: as §1
T2 sequence (Q9QNF7 whole entry): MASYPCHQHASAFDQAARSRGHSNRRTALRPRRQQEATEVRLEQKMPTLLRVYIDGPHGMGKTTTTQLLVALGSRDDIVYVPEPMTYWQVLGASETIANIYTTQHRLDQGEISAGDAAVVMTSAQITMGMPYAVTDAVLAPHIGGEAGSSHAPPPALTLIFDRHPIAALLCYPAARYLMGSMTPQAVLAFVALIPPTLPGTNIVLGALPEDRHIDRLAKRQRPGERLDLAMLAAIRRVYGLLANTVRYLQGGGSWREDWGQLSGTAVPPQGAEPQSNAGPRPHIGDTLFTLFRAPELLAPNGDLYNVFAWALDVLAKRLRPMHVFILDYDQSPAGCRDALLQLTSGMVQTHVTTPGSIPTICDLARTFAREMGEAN

[2] = Inhibition of recombinant VZV TK assessed as [CH3-H3]dThd phosphorylation; parameters: species or system Human alphaherpesvirus 3; method in brief: as §1
OST [3] = experiment: Cytotoxicity against OST cells expressing HSV1 TK; format: cell-based; details: human
Method in brief: (§2)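 OST TK- control cells and OST TK- cells expressing HSV-1 TK or VZV TK were cultured 5 days with graded compound concentrations. Cells were then trypsinized and counted on a Coulter counter. CC50 is the concentration in µM that reduces cell number by 50%.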

OST [4] = experiment: Cytotoxicity against OST cells expressing VZV TK; format: cell-based; details: human; method in brief: as §2

Structure (SMILES) | IC50 [1] | IC50 (Thymidine kinase) | IC50 [2] | Activity (OST [3]) | Activity (OST [4])
O=c1nc2oc(-c3cccc(OCCF)c3)cc2cn1[C@H]1C[C@H](O)[C@@H](CO)O1 | > 500 µM | > 500 µM | 53 µM | Not Active | Not Active
Nc1nc2c(ncn2CCC(CO)CO)c(=O)[nH]1 [PENCICLOVIR] |  | 11 µM |  |  | 
Nc1nc2c(ncn2CCC(CO)CF)c(=O)[nH]1 (stereo not drawn) |  | 9 µM |  |  | 
O=c1nc2oc(-c3ccc(F)cc3)cc2cn1[C@H]1C[C@H](O)[C@@H](CO)O1 | > 500 µM | > 500 µM | 0.18 µM |  | 
O=c1nc2oc(-c3ccccc3F)cc2cn1C1C[C@H](O)[C@@H](CO)O1 (stereo partly drawn) | > 500 µM | > 500 µM | 0.28 µM |  | 
O=c1nc2oc(-c3cccc(O)c3)cc2cn1[C@H]1C[C@H](O)[C@@H](CO)O1 | > 500 µM | > 500 µM | 2.6 µM | Not Active | Not Active

Reference: ChEMBL document CHEMBL1142866, “Synthesis and preliminary evaluation of 18F- or 11C-labeled bicyclic nucleoside analogues as potential probes for imaging varicella-zoster virus thymidine kinase gene expression using positron emission tomography” (J Med Chem, 2007)
